Assay results of several laboratories.
Lines come from different studies, so protocols differ.

| Structure (SMILES) | species | medium | route | dose | setting | measurement | result |
| --- | --- | --- | --- | --- | --- | --- | --- |
| Cc1ncc(C)n2nc(/C=C/c3nc(N4CCCC4)cc(N4CCOCC4)n3)nc12 | male beagle dog | plasma | oral | 0.3 mg/kg |  | Cmax | 78 nM |
| CN[C@H](CC(C)C)C(=O)N[C@H]1C(=O)N[C@@H](CC(N)=O)C(=O)N[C@H]2C(=O)NC3C(=O)N[C@H](C(=O)N[C@H](C(=O)NCCC[N+](C)(C)C)c4cc(O)cc(O)c4-c4cc3ccc4O)[C@H](O)c3ccc(c(Cl)c3)Oc3cc2cc(c3OC2OC(CO)C(O)[C@H](O)[C@@H]2O[C@H]2CC(C)(NCc3ccc(-c4ccc(Cl)cc4)cc3)[C@H](O)[C@H](C)O2)Oc2ccc(cc2Cl)[C@H]1O (some centres unmarked) | mouse | plasma | intravenous | 10 mg/kg |  | clearance | 2 mL/min/kg |
| O=C(Nc1cccnn1)N1CCN([C@@H]2CCOc3cc(C(F)(F)F)ccc32)CC1 | male Sprague-Dawley rat | plasma | oral | 0.3 mg/kg |  | Tmax | 49.8 min |
| CCN(CC)CCCC[C@H](NC(=O)[C@H](CC(C)C)NC(=O)[C@H](C)NC(=O)[C@H](Cc1ccccc1)NC(=O)c1ccc(C(C)(C)C)cc1)C(=O)N[C@@H](CO)C(=O)OC | male Swiss mouse | blood | intravenous | 3 mg/kg |  | clearance | 26.5 mL/min/kg |
| Cc1nc([C@@](C)(CC2CC2)NC(=O)c2cc(OCC(F)(F)F)c(C3CC3)cn2)no1 | C57BL/6 mouse | plasma | intravenous |  |  | clearance | 11.8 mL/min/kg |
| NCC(=O)Nc1ccc(-n2nc(C(F)(F)F)cc2-c2ccc3c(ccc4ccccc43)c2)cc1 | mouse | plasma | oral | 80 mg/kg | single dose | CL/F | 978 mL/min/kg |
| C[C@]12CC[C@H](n3ccnc3)CC1=CC[C@@H]1[C@@H]2CC[C@]2(C)C(n3cnc4ccccc43)=CC[C@@H]12.Cl.Cl | male CD-1 mouse | plasma | intravenous | 1 mg/kg |  | C0 | 603 ng/mL |
| CCC[C@@](N)(CO)CCc1ccc(OCCCCCC(C)C)cc1 | dog | plasma | oral | 20 mg/kg | fed | Cmax | 995 nM |
| N=c1c2c(-c3ccccc3)c(-c3ccccc3)n(Cc3ccccc3)c2ncn1[C@H]1CC[C@H](O)CC1 | male beagle dog | plasma | oral | 1 mg/kg | single dose | Cmax | 81.5 ng/mL |
| Cc1nonc1Cn1nnc2c(N3CC[C@H](O)C3)nc(C(C)(C)C)nc21 | C57BL/6 mouse | plasma | intravenous |  |  | clearance | 29.9 mL/min/kg |
| Cl.Cl.O=C(CCN1CCCCC1)c1ccc(-c2ccc(C(=O)CCN3CCCCC3)cc2)cc1 | Sprague-Dawley rat | plasma | oral | 100 mg/kg |  | Tmax | 45 min |
